Measurements gathered from unrelated publications.
Each line is one published result; the experiments were not run side by side.
Observed: cell growth or viability

With COc1cc2c(Nc3ccc(Br)cc3F)ncnc2cc1OCC1CCN(C)CC1 the GI50 was 1.14 µM (NCI-H292; ATP luminescence; 72 h).
COc1ccc(NC(=O)c2c(Nc3ccccc3)sc(C#N)c2NC(=O)CNc2ccccc2Cl)cc1 gave a viability of 88.3% (HepG2; SRB; 10 nM; 48 h).
With CCCCCCCCCCCCNC(=O)NCCCC[C@H](NS(C)(=O)=O)C(=O)N[C@H](C)C(=O)N[C@@H](CCCNC(=N)N)C(N)=O the EC50 was 28.6 to 38 µM (HEK-293T; MTT; 72 h).
COc1ccc(NC(=O)c2c(Nc3ccccc3)sc(C(=O)NN=Cc3ccc(OC)c(O)c3)c2NC(C)=O)cc1 gave a viability of 63.7% (HepG2; SRB; 0.1 µM; 48 h).
The inhibition of Cc1cc(Nc2ccc(C(=O)N/N=C/c3nc4ccccc4[nH]3)cc2)c2cccc(O)c2n1 is reported as 33% (Huh-7; MTT; 20 µM).
C=CC(=O)Nc1cccc(Nc2nc(Nc3ccc(OCCOC)cc3)ncc2F)c1 has a GI50 of 9.2 µM (Ramos; 48 h).
COc1ccc(NC(=O)c2c(Nc3ccccc3)sc(C(=O)NN=Cc3ccc(Cl)cc3)c2NC(C)=O)cc1 gave a viability of 92.3% (HepG2; SRB; 0.1 µM; 48 h).
The viability of CCOC(=O)c1ccc(-n2c(-c3ccc(C)cc3)cc(-c3ccc(O)cc3)c(C#N)c2=O)cc1 is reported as 33.1% (HepG2; MTT; 25 µM; 24 h).
C=CC(=O)N1CCC[C@@H](n2nc(-c3ccc(Oc4ccccc4)cc3)c3c(N)ncnc32)C1 gave a GI50 of > 10 µM (Ramos; 48 h).
The EC50 of CCCCCCCCCCCCNC(=S)NCCCC[C@H](NC(=O)OCc1ccccc1)C(=O)N[C@@H](C)C(=O)N[C@@H](CCCNC(=N)N)C(N)=O is reported as 102 to 121 µM (HEK-293T; MTT; 72 h).
COc1cc(Nc2nccc(-c3cnn4nc(OC)ccc34)n2)cc(C(F)(F)F)c1 has an IC50 of 0.45 µM (NCI-H292; ATP luminescence).
For Cc1cc(Nc2ccc(C(=O)N/N=C/c3cccc(Oc4ccccc4)c3)cc2)c2cccc(O)c2n1, the inhibition was 61% (Huh-7; MTT; 20 µM).
For CCOCc1sc(NCc2ncccn2)nc1-c1ccccn1, the CC50 was > 40 µM (Huh-7).
The viability of COc1ccc(NC(=O)c2c(Nc3ccccc3)sc(C#N)c2NC(=O)CNc2ccc([N+](=O)[O-])cc2)cc1 is reported as 68.4% (HepG2; SRB; 1 µM; 48 h).
CO[C@]1(C(=O)N[C@@H](C)c2ccc(-n3cc(F)cn3)nc2)CC[C@H](c2nc(C)cc(Nc3cc(C)[nH]n3)n2)CC1 gave a GI50 of > 10 µM (NCI-H292; ATP luminescence; 72 h).
With CC(C)C[C@H](NC(=O)[C@H](Cc1ccccc1)NC(=O)c1cnccn1)B(O)O the IC50 was 0.017 µM (NCI-H2009; ATP luminescence).
The EC50 of CCCCCCCCCCCCNC(=S)NCCCC[C@H](NS(C)(=O)=O)C(=O)N[C@@H](C)C(=O)N[C@@H](CCCNC(=N)N)C(N)=O is reported as ~100 µM (HEK-293T; MTT; 72 h).
CCOC(=O)c1ccc(-n2c(C)cc(/C=C/c3ccc(OC)cc3)c(C#N)c2=O)cc1 has a viability of 96% (HepG2; MTT; 6.25 µM; 24 h).
COc1ccc(NC(=O)c2c(Nc3ccccc3)sc(C(=O)NN=Cc3ccc(C)cc3)c2NC(C)=O)cc1 has a viability of 100% (HepG2; SRB; 1 nM; 48 h).
The viability of CCOC(=O)c1ccc(N2C(N)=C(C#N)C3(C(=O)Nc4ccccc43)C(C#N)=C2O)cc1 (stereo not shown) is reported as 94.2% (HepG2; MTT; 1.56 µM; 24 h).
Cc1ccc(/C=N/NC(=O)c2ccc(Nc3cc(C)nc4c(O)cccc34)cc2)cc1 gave an inhibition of 62.5% (Huh-7; MTT; 20 µM).
CCOC(=O)Cc1sc(NCc2ncccn2)nc1-c1ccccn1 has a CC50 of > 40 µM (Huh-7).
Cc1cccc(/C=N/NC(=O)c2ccc(Nc3cc(C)nc4c(O)cccc34)cc2)n1 gave an inhibition of 53.1% (Huh-7; MTT; 20 µM).
For CCOC(=O)c1ccc(-n2c(C)cc(C)c(C#N)c2=O)cc1, the viability was 100% (HepG2; MTT; 1.56 µM; 24 h).
CC(=O)Nc1cccc(-n2c(=O)n(C3CC3)c(=O)c3c(Nc4ccc(I)cc4F)n(C)c(=O)c(C)c32)c1 has a viability of 40.7% (HepG2; resazurin; 0.1 µM; 72 h).
For COc1ccc(NC(=O)c2c(Nc3ccccc3)sc(C(=O)NN=Cc3ccccc3)c2NC(C)=O)cc1, the viability was 60.2% (HepG2; SRB; 100 µM; 48 h).
With COc1ccc(/C=N/NC(=O)c2ccc(Nc3cc(C)nc4c(O)cccc34)cc2)cc1O the inhibition was 30.2% (Huh-7; MTT; 20 µM).
For COc1ccc(NC(=O)c2c(Nc3ccccc3)sc(C(=O)NN=Cc3cc(OC)c(OC)c(OC)c3)c2NC(C)=O)cc1, the viability was 89.2% (HepG2; SRB; 10 nM; 48 h).
Cc1cc(Nc2ccc(C(=O)N/N=C/c3ccc(C)s3)cc2)c2cccc(O)c2n1 has an inhibition of 43.3% (Huh-7; MTT; 20 µM).
COc1ccc(NCC(=O)Nc2c(C#N)sc(Nc3ccccc3)c2C(=O)Nc2ccc(OC)cc2)cc1 gave a viability of 91.1% (HepG2; SRB; 10 nM; 48 h).
With Cc1cc(Nc2ccc(C(=O)N/N=C/c3ccc[nH]3)cc2)c2cccc(O)c2n1 the inhibition was 68.3% (Huh-7; MTT; 20 µM).
